The source made the active and inactive calls. No cut-off for these calls is given here.
Experiments:
HCT-116 [1] = test: Antitumor activity against human HCT116 cells xenografted in BALB/cAnNCrl mouse assessed as increase in TUNEL positive apoptotic nuclei in tumor tissue at 15 to 30 mg/kg, po administered on day 1 to day 19 measured on day 19 by TUNEL assay; type: functional, organism-based
Method in brief: (§1)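 HCT-116 xenograft mice were dosed orally at 15 or 30 mg/kg, or 30 mg/kg for reference agents, for 19 days, with vehicle or saline controls. Tumor sections were stained for Ki-67, c-Myc, Ac-H3, BRD4, LC3-II, LIFR and p-STAT3 by immunohistochemistry, and TUNEL staining was used as the apoptosis marker.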

NCM460 = test: Cytotoxicity against human NCM460 cells; type: cell-based
Method in brief: (§2)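 Antiproliferative IC50 values were measured by MTT assay across a panel of colorectal carcinoma cell lines and normal colorectal epithelial cells.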

SW-620 = test: Antiproliferative activity against human SW620 cells assessed as reduction in cell viability measured after 24 to 48 hrs by MTT assay; type: functional, cell-based
Homo sapiens [2] = organism: Homo sapiens; test: Inhibition of BRD4/HDAC in human HCT116 cells assessed as increase in IL6 mRNA level at 0.5 uM after 24 hrs by RT-PCR analysis; type: cell-based
Method in brief: (§3)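 HCT-116 cells incubated 24 h with test agent (0.5 µM, 2.0 µM or 10 µM depending on compound); IL6, OSM, LIF and CTF1 mRNA levels then quantified.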

Histone deacetylase 9 = Histone deacetylase 9 (Homo sapiens, UniProt Q9UKV0); test: Inhibition of HDAC9 (unknown origin) using biotinylated histone H3 KAc peptide (1 to 21 residues) as substrate by HTRF assay
Chain of Histone deacetylase 9 (Q9UKV0 whole entry, the tested form may be a part): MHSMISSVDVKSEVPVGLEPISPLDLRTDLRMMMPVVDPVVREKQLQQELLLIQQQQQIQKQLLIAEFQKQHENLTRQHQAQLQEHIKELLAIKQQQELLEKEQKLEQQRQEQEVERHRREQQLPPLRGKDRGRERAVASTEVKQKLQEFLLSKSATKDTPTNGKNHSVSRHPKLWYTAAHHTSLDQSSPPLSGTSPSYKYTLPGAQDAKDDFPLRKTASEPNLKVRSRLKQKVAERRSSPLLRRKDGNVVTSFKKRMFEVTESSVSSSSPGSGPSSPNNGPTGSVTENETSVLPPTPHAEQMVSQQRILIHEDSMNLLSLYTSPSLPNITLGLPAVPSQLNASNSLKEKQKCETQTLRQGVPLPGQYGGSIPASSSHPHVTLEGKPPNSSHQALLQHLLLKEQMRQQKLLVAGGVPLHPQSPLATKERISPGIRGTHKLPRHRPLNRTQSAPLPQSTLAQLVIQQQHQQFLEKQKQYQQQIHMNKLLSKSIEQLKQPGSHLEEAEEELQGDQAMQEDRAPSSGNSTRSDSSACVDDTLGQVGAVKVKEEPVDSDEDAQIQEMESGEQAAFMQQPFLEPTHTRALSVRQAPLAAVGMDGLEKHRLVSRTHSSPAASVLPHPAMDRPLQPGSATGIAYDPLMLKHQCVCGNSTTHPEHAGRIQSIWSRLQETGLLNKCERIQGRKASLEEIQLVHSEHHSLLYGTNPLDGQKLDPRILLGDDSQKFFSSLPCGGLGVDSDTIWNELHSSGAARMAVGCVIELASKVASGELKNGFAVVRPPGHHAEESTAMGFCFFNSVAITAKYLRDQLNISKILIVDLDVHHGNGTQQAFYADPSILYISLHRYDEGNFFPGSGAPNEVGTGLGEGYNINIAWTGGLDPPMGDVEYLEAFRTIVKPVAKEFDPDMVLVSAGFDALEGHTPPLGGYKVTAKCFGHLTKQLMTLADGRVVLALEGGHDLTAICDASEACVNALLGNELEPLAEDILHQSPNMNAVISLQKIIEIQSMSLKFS

DLD-1 = test: Antiproliferative activity against human DLD1 cells assessed as reduction in cell viability measured after 24 to 48 hrs by MTT assay; type: functional, cell-based
HCT-116 [3] = test: Induction of apoptosis in human HCT116 cells assessed as early apoptotic cells at 0.2 uM by Annexin-V FITC/propidium iodide staining-based flow cytometry (reference value: 2.8 %); type: functional
Homo sapiens [4] = organism: Homo sapiens; test: Inhibition of BRD4/HDAC in human HCT116 cells assessed as increase in caspase 9 cleavage at 0.2 to 0.5 uM measured after 24 hrs by Western blot analysis; type: cell-based
Mus musculus = test: Induction of autophagy in BALB/cAnNCrl mouse xenografted with human HCT116 cells assessed as increase in LC3-II level in tumor tissue at 15 to 30 mg/kg, po administered on day 1 to day 19 measured on day 19 by immunohistochemical analysis; type: functional, organism-based; method in brief: as §1
[5] = target: T1, Bromodomain-containing protein 4 (Homo sapiens, UniProt O60885); test: Inhibition of human recombinant His-tagged BRD4 BD1 domain using H-SGRGK(Ac)GGK(Ac)GLGK-(Ac)GGAK(Ac)RHRK(Biotin)-OH as substrate preincubated with enzyme for 30 mins followed by substrate addition measured after 30 mins by AlphaScreen assay
HCT-116 [6] = test: Induction of apoptosis in human HCT116 cells assessed as necrotic cells at 0.2 uM by Annexin-V FITC/propidium iodide staining-based flow cytometry (reference value: 0.304 %); type: functional
LoVo = test: Cytotoxicity against human LoVo cells assessed as reduction in cell viability; type: functional, cell-based; method in brief: as §2
HCT-116 [7] = test: Antitumor activity against human HCT116 cells xenografted in orally dosed BALB/cAnNCrl mouse assessed as reduction in tumor volume administered on day 1 to day 19 relative to control; type: functional, organism-based
Method in brief: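 HCT-116 xenografts in mice were given the test agent orally at 15 or 30 mg/kg, with a saline control group, over 19 days. Tumor volume was followed during treatment and tumors were weighed at the end. Body weight was monitored. Inhibition is expressed as treatment-to-control (T/C) ratio.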

[8] = target: T1, Bromodomain-containing protein 4; test: Inhibition of BRD4 in human HCT116 cells transfected with ATG5 siRNA assessed as activation of AMPK-alpha at 0.5 uM by Western blot analysis; type: cell-based
Method in brief: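 HCT-116 cells first transfected with ATG5 siRNA or scramble siRNA; after silencing, exposed to 0.5 µM test agent or normal saline, then ATG5, AMPKα, p-AMPKα, p62 and LC3 protein assessed by western blot.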

[9] = target: T1, Bromodomain-containing protein 4; test: Inhibition of BRD4 in human HCT116 cells assessed as reduction in C-myc level at 0.2 to 0.5 uM measured after 24 hrs by Western blot analysis; type: cell-based
HCT-116 [10] = test: Antiproliferative activity against human HCT116 cells assessed as reduction in cell viability measured after 24 to 48 hrs by MTT assay; type: functional, cell-based
HCT-116 [11] = test: Induction of apoptotic cell death in human HCT116 cells by Annexin-V FITC/propidium iodide staining-based flow cytometry; type: functional
[12] = target: T1, Bromodomain-containing protein 4; test: Inhibition of GST-tagged BRD4 bromodomain (unknown origin) using biotinylated histone H4KAc peptide (1 to 21 residues) as substrate by HTRF assay
[13] = target: T1, Bromodomain-containing protein 4; test: Inhibition of BRD4 in human HCT116 cells assessed as induction of autophagy by measuring increase in cleavage of LC3-I to LC3-II measured after 24 hrs by Western blot analysis; type: cell-based
[14] = target: T1, Bromodomain-containing protein 4; test: Inhibition of BRD4 in human HCT116 cells assessed as induction of autophagic flux by measuring accumulation of LC3-II at 0.5 uM after 24 hrs in presence of auto-phagolysosome inhibitor, bafilomycin-A1 by Western blot analysis; type: cell-based
Method in brief: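 HCT-116 cells received 0.5 μM compound with or without bafilomycin-A1 for 24 hours. LC3 and p62 protein were then analysed by western blot.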

SW480 = test: Cytotoxicity against human SW480 cells assessed as reduction in cell viability; type: functional, cell-based; method in brief: as §2
HCT-116 [15] = test: Induction of apoptotic cell death in human HCT116 cells assessed as change in nuclear morphology at 0.2 to 0.5 uM after 12 hrs by Hoechst 33258 staining based fluorescence microscopy analysis; type: functional
Method in brief: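 Nuclear morphology was examined by Hoechst 33258 staining in HCT-116 cells after treatment at 0.2 or 0.5 μM.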

[16] = Tmax in Sprague-Dawley rat at 30 mg/kg, iv administered as bolus dose measured up to 1440 mins by UPLC-QTOF/MS analysis; type: ADME, organism-based; details: in vivo
Homo sapiens [17] = organism: Homo sapiens; test: Inhibition of BRD4/HDAC in human HCT116 cells assessed as increase in PARP cleavage at 0.2 to 0.5 uM measured after 24 hrs by Western blot analysis; type: cell-based
HCT-116 [18] = test: Decrease in BRD4 expression in human HCT116 cells at 0.2 to 0.5 uM incubated for 24 hrs by western blot analysis; type: functional, cell-based
Homo sapiens [19] = organism: Homo sapiens; test: Inhibition of BRD4/HDAC in human HCT116 cells assessed as increase in OSM mRNA level at 0.5 uM after 24 hrs by RT-PCR analysis; type: cell-based; method in brief: as §3
[20] = target: T1, Bromodomain-containing protein 4; test: Inhibition of BRD4 in human HCT116 cells transfected with GFP-LC3 assessed as induction of autophagy by measuring increase in LC3 puncta at 0.5 uM measured after 24 hrs by confocal fluorescence microscopy; type: cell-based
Method in brief: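 HCT-116 cells transfected with GFP-LC3 plasmid, then incubated 24 h with 0.5 µM test agent; LC3 puncta (autophagosomes) imaged by confocal fluorescence microscopy.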

HCT-116 [21] = test: Induction of apoptosis in human HCT116 cells assessed as necrotic cells at 0.5 uM by Annexin-V FITC/propidium iodide staining-based flow cytometry (reference value: 0.304 %); type: functional

IC50 (SW-620): 1780 nM
IC50 (Histone deacetylase 9): > 10000 nM
IC50 (DLD-1): 2110 nM
IC50 [5]: 1100 nM
inhibition [8]: Active
inhibition [9]: Active
IC50 (HCT-116 [10]): 450 nM
IC50 [12]: 710 nM
inhibition [13]: Dose-dependent effect
inhibition [14]: inactive
inhibition [20]: Active
SMILES: Cc1cc(-c2nc3sc4c(c3c(=O)[nH]2)CCN(C)C4)cc(C)c1OCCCCCC(=O)NO
Activity (HCT-116 [1]): Active
Activity (NCM460): Non-Toxic
inhibition (Homo sapiens [2]): Active
Activity (HCT-116 [3]): 8.2%
inhibition (Homo sapiens [4]): Active
Activity (Mus musculus): Active
Activity (HCT-116 [6]): 7.01%
Activity (LoVo): Active
Activity (HCT-116 [7]): Dose-dependent effect
Activity (HCT-116 [11]): Dose-dependent effect
Activity (SW480): Active
Activity (HCT-116 [15]): Active
Tmax [16]: 7.2 min
inhibition (Homo sapiens [17]): Active
inhibition (HCT-116 [18]): Active
inhibition (Homo sapiens [19]): Active
Activity (HCT-116 [21]): 9.75%

Source: ChEMBL document CHEMBL4342471, “Discovery of Thieno[2,3-d]pyrimidine-Based Hydroxamic Acid Derivatives as Bromodomain-Containing Protein 4/Histone Deacetylase Dual Inhibitors Induce Autophagic Cell Death in Colorectal Carcinoma Cells” (J Med Chem, 2020)
